Results reported in ChEMBL document CHEMBL5058577, “EUbOPEN Chemogenomics Library 2 (Multiplex)” (2022).

Test system: U2OS
Assay: Multiplex assay against U2OS
Format: toxicity, cell-based
Settings: human
Summary of the method: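 Cells stained live at seeding with Hoechst33342, BioTracker Green Microtubule Cytoskeleton Dye, MitoTracker Red and Annexin V Alexa Fluor 680 were imaged on a CQ1 microscope at 37°C and 5% CO2 after compound addition. Their classification by CellPathfinder machine-learning gating ran from Hoechst high-intensity objects versus normal cells, to healthy, pyknosed or fragmented nuclei among normal cells, to mitotic or apoptotic among pyknosed cells. Tubulin, mitochondrial-mass and membrane-permeability phenotypes are per cents of healthy-nucleus cells.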

[1] = 12 h, 1 µM, compound concentration 1 uM, replicate 1
[2] = 12 h, 1 µM, compound concentration 1 uM, replicate 2
[3] = 12 h, 10 µM, compound concentration 10 uM, replicate 1
[4] = 12 h, 10 µM, compound concentration 10 uM, replicate 2
[5] = 24 h, 1 µM, compound concentration 1 uM, replicate 1
[6] = 24 h, 1 µM, compound concentration 1 uM, replicate 2
[7] = 24 h, 10 µM, compound concentration 10 uM, replicate 1
[8] = 24 h, 10 µM, compound concentration 10 uM, replicate 2
[9] = 48 h, 1 µM, compound concentration 1 uM, replicate 1
[10] = 48 h, 1 µM, compound concentration 1 uM, replicate 2
[11] = 48 h, 10 µM, compound concentration 10 uM, replicate 1
[12] = 48 h, 10 µM, compound concentration 10 uM, replicate 2

Structure (SMILES): Cc1c(CC(=O)O)c2cccnc2n1Cc1ccc(S(C)(=O)=O)cc1C(F)(F)F [FEVIPIPRANT]
- Population Apoptotic (%) [1]: 80%
- Population Fragmented Nuclei (%) [1]: 25%
- Population Healthy Nuclei (%) [1]: 64%
- Population Hoechst High Intensity Objects (%) [1]: 1%
- Population Membrane Permeable-Phenotype (%) [1]: 2%
- Population Mitochondria Different-Phenotype (%) [1]: 2%
- Population Mitotic Cells (%) [1]: 19%
- Population Normal (%) [1]: 98%
- Population Pyknosed Nuclei (%) [1]: 9%
- Population Tubulin-Different-Phenotype (%) [1]: 0%
- Total Cell Count [1]: 224
- Population Apoptotic (%) [2]: 50%
- Population Fragmented Nuclei (%) [2]: 22%
- Population Healthy Nuclei (%) [2]: 72%
- Population Membrane Permeable-Phenotype (%) [2]: 8%
- Population Mitochondria Different-Phenotype (%) [2]: 1%
- Population Mitotic Cells (%) [2]: 50%
- Population Pyknosed Nuclei (%) [2]: 5%
- Population Tubulin-Different-Phenotype (%) [2]: 9%
- Total Cell Count [2]: 118
- Population Apoptotic (%) [3]: 90%
- Population Fragmented Nuclei (%) [3]: 27%
- Population Healthy Nuclei (%) [3]: 65%
- Population Hoechst High Intensity Objects (%) [3]: 2%
- Population Membrane Permeable-Phenotype (%) [3]: 3%
- Population Mitochondria Different-Phenotype (%) [3]: 0%
- Population Mitotic Cells (%) [3]: 9%
- Population Normal (%) [3]: 97%
- Population Pyknosed Nuclei (%) [3]: 7%
- Population Tubulin-Different-Phenotype (%) [3]: 1%
- Total Cell Count [3]: 287
- Population Apoptotic (%) [4]: 100%
- Population Fragmented Nuclei (%) [4]: 22%
- Population Healthy Nuclei (%) [4]: 73%
- Population Hoechst High Intensity Objects (%) [4]: 0%
- Population Membrane Permeable-Phenotype (%) [4]: 8%
- Population Mitochondria Different-Phenotype (%) [4]: 3%
- Population Mitotic Cells (%) [4]: 0%
- Population Normal (%) [4]: 99%
- Population Pyknosed Nuclei (%) [4]: 3%
- Population Tubulin-Different-Phenotype (%) [4]: 4%
- Total Cell Count [4]: 116
- Population Apoptotic (%) [5]: 80%
- Population Fragmented Nuclei (%) [5]: 20%
- Population Healthy Nuclei (%) [5]: 71%
- Population Hoechst High Intensity Objects (%) [5]: 2%
- Population Membrane Permeable-Phenotype (%) [5]: 1%
- Population Mitochondria Different-Phenotype (%) [5]: 3%
- Population Mitotic Cells (%) [5]: 20%
- Population Normal (%) [5]: 97%
- Population Pyknosed Nuclei (%) [5]: 8%
- Population Tubulin-Different-Phenotype (%) [5]: 1%
- Total Cell Count [5]: 256
- Population Apoptotic (%) [6]: 66%
- Population Fragmented Nuclei (%) [6]: 17%
- Population Healthy Nuclei (%) [6]: 74%
- Population Hoechst High Intensity Objects (%) [6]: 0%
- Population Membrane Permeable-Phenotype (%) [6]: 9%
- Population Mitochondria Different-Phenotype (%) [6]: 0%
- Population Mitotic Cells (%) [6]: 33%
- Population Normal (%) [6]: 100%
- Population Tubulin-Different-Phenotype (%) [6]: 10%
- Total Cell Count [6]: 145
- Population Apoptotic (%) [7]: 96%
- Population Fragmented Nuclei (%) [7]: 20%
- Population Healthy Nuclei (%) [7]: 70%
- Population Hoechst High Intensity Objects (%) [7]: 0%
- Population Membrane Permeable-Phenotype (%) [7]: 5%
- Population Mitochondria Different-Phenotype (%) [7]: 3%
- Population Mitotic Cells (%) [7]: 3%
- Population Normal (%) [7]: 99%
- Population Pyknosed Nuclei (%) [7]: 8%
- Population Tubulin-Different-Phenotype (%) [7]: 3%
- Total Cell Count [7]: 326
- Population Apoptotic (%) [8]: 100%
- Population Fragmented Nuclei (%) [8]: 12%
- Population Healthy Nuclei (%) [8]: 78%
- Population Hoechst High Intensity Objects (%) [8]: 1%
- Population Membrane Permeable-Phenotype (%) [8]: 8%
- Population Mitochondria Different-Phenotype (%) [8]: 2%
- Population Mitotic Cells (%) [8]: 0%
- Population Normal (%) [8]: 98%
- Total Cell Count [8]: 119
- Population Apoptotic (%) [9]: 65%
- Population Fragmented Nuclei (%) [9]: 18%
- Population Healthy Nuclei (%) [9]: 71%
- Population Hoechst High Intensity Objects (%) [9]: 2%
- Population Membrane Permeable-Phenotype (%) [9]: 4%
- Population Mitochondria Different-Phenotype (%) [9]: 3%
- Population Mitotic Cells (%) [9]: 34%
- Population Normal (%) [9]: 97%
- Population Pyknosed Nuclei (%) [9]: 10%
- Population Tubulin-Different-Phenotype (%) [9]: 2%
- Total Cell Count [9]: 379
- Population Apoptotic (%) [10]: 90%
- Population Fragmented Nuclei (%) [10]: 20%
- Population Healthy Nuclei (%) [10]: 67%
- Population Membrane Permeable-Phenotype (%) [10]: 8%
- Population Mitochondria Different-Phenotype (%) [10]: 5%
- Population Mitotic Cells (%) [10]: 9%
- Population Pyknosed Nuclei (%) [10]: 12%
- Population Tubulin-Different-Phenotype (%) [10]: 9%
- Total Cell Count [10]: 187
- Population Apoptotic (%) [11]: 91%
- Population Fragmented Nuclei (%) [11]: 17%
- Population Healthy Nuclei (%) [11]: 73%
- Population Hoechst High Intensity Objects (%) [11]: 1%
- Population Membrane Permeable-Phenotype (%) [11]: 4%
- Population Mitochondria Different-Phenotype (%) [11]: 3%
- Population Mitotic Cells (%) [11]: 8%
- Population Normal (%) [11]: 98%
- Population Pyknosed Nuclei (%) [11]: 8%
- Population Tubulin-Different-Phenotype (%) [11]: 3%
- Total Cell Count [11]: 408
- Population Apoptotic (%) [12]: 100%
- Population Fragmented Nuclei (%) [12]: 15%
- Population Healthy Nuclei (%) [12]: 76%
- Population Hoechst High Intensity Objects (%) [12]: 3%
- Population Membrane Permeable-Phenotype (%) [12]: 5%
- Population Mitochondria Different-Phenotype (%) [12]: 1%
- Population Mitotic Cells (%) [12]: 0%
- Population Normal (%) [12]: 96%
- Total Cell Count [12]: 158
